ChEMBL document CHEMBL5096213 (Bioorg Med Chem, 2022)
≈ marks a conversion by molar mass, not a printed value.

Experiments:
[1] = test system: Mycobacterium tuberculosis variant bovis; assay: Antimycobacterial activity against Mycobacterium bovis BCG Pasteur ATCC35734 assessed as inhibition of bacterial growth incubated for 5 days by broth microdilution method; format: functional; details: BCG Pasteur ATCC35734, 120 h, time 5 day
Outline: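 M. bovis BCG Pasteur grown to mid-log (OD600 0.4–0.6), seeded at OD600 0.05 into 2-fold serial compound dilutions in complete Middlebrook 7H9, neutral pH. Incubation 5 days, 37 °C, shaking 90 rpm, humidified. […] At least two experiments, means reported.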

[2] = test system: Mycobacterium tuberculosis variant bovis; assay: Potency index, ratio of pyrazinoic-acid MIC50 to test compound MIC50 for antimycobacterial activity against Mycobacterium bovis BCG Pasteur ATCC35734 assessed as inhibition of bacterial growth incubated for 5 days by broth microdilution method; format: functional; details: time 5 day

Structure (SMILES) | MIC50 [1] [µM] | Ratio [2]
Cc1cnc(C(=O)O)cn1 | 3200 (≈ 442 µg/mL) | –
O=C(O)c1cnc(Cl)cn1 | 1700 (≈ 270 µg/mL) | –
O=C(O)c1cnc2ccccc2n1 | 700 (≈ 122 µg/mL) | –
NC(=S)c1cnccn1 | 2700 (≈ 376 µg/mL) | –
O=C(O)c1cncnc1 | > 5000 | –
CC(=O)c1cnccn1 | > 5000 | –
O=C(O)c1ccnnc1 | > 4000 | –
O=C(O)c1cccnn1 | > 5000 | –
CCCC(=O)Nc1cnc(C(=O)O)c(N)n1 | > 4000 | –
CCCNc1cnc(C(=O)O)cn1 | 1400 (≈ 254 µg/mL) | –
O=C(O)c1cnc(O)cn1 | > 3000 | –
O=C(O)c1nccnc1N1CCSCC1 | > 5000 | –
CC(C)(C)Nc1nccnc1C(=O)O | 400 (≈ 78.1 µg/mL) | –
O=C(O)c1nccnc1Br | > 4000 | –
CCCNc1nccnc1C(=O)O | 200 (≈ 36.2 µg/mL) | –
CC(C)CNc1cnc(C(=O)[O-])cn1.[Na+] | 400 | 2.5
CC(C)Nc1nccnc1C(=O)O | 20 (≈ 3.62 µg/mL) | –
O=C(O)c1nccnc1Nc1ccccc1 | 400 (≈ 86.1 µg/mL) | –
CC(=O)Nc1cnc(C(=O)O)c(N)n1 | > 4000 | –
Cc1nccnc1C(=O)O | 3500 (≈ 483 µg/mL) | –
CCCCNc1nccnc1C(=O)O | 600 (≈ 117 µg/mL) | –
CC(C)CN(C)c1cnc(C(=O)O)c(N)n1 | 700 (≈ 157 µg/mL) | –
CCN(CC)c1nccnc1C(=O)O | 3600 (≈ 703 µg/mL) | –
COc1nccnc1C(=O)O | 2700 (≈ 416 µg/mL) | –
CCC(=O)Nc1cnc(C(=O)O)cn1 | 3500 (≈ 683 µg/mL) | –
CNc1nccnc1C(=O)O | 700 (≈ 107 µg/mL) | –

Structure (SMILES) | MIC50 [1] [µM] | Ratio [2]
O=C(O)c1cnc(NC2CCC2)cn1 | > 2500 | –
CCCCN(C)c1nccnc1C(=O)O | 2300 (≈ 481 µg/mL) | –
O=C(O)c1nccnc1-c1ccccc1 | 1500 (≈ 300 µg/mL) | –
NS(=O)(=O)c1cnccn1 | > 4000 | –
CCCCN(C)c1cnc(C(=O)O)c(N)n1 | 200 (≈ 44.9 µg/mL) | –
CC(C)CNc1cncc(C(=O)[O-])n1.[Na+] | > 2500 | 2.5
Cc1cccc(-c2nccnc2C(=O)O)c1 | 800 (≈ 171 µg/mL) | –
O=C(O)c1nccnc1N1CCCCC1 | > 2500 | –
Cc1ccccc1-c1nccnc1C(=O)O | > 5000 | –
CCNc1nccnc1C(=O)[O-].[Na+] | 400 | 2.5
CCC(=O)Nc1cncc(C(=O)O)n1 | 200 (≈ 39 µg/mL) | 5
O=C(O)c1nccnc1NCc1ccccc1 | 200 (≈ 45.8 µg/mL) | –
CC(C)C(=O)Nc1cnc(C(=O)O)c(N)n1 | > 4000 | –
O=C(O)c1nccnc1Cl | 1800 (≈ 285 µg/mL) | –
O=C(O)c1ncccn1 | > 4000 | –
CC(C)Nc1cnc(C(=O)O)c(N)n1 | 1200 (≈ 235 µg/mL) | –
O=C(O)c1cncc(-c2ccccc2)n1 | 1700 (≈ 340 µg/mL) | –
c1cnc(-c2nnn[nH]2)cn1 | > 4000 | –
CCNc1cnc(C(=O)[O-])cn1.[Na+] | 1800 | 2.5
CC(C)CN(C)c1nccnc1C(=O)O | 3500 (≈ 732 µg/mL) | –
Nc1cnc(C(=O)O)cn1 | 800 (≈ 111 µg/mL) | –
CN(Cc1ccccc1)c1nccnc1C(=O)O | 700 (≈ 170 µg/mL) | –
COc1cnc(C(=O)O)cn1 | 3500 (≈ 539 µg/mL) | –
O=C(O)c1cnc(Br)cn1 | 2500 (≈ 507 µg/mL) | –
O=C(O)c1nccnc1N1CCC2(CC1)CC2 | > 2500 | –
O=C(O)c1nccnc1N1CCOCC1 | > 5000 | –

Structure (SMILES) | MIC50 [1] [µM] | Ratio [2]
O=C(O)c1cncc(O)n1 | > 2400 | –
O=C(O)c1cncc(Br)n1 | 3000 (≈ 609 µg/mL) | –
Nc1cncc(C(=O)O)n1 | 2600 (≈ 362 µg/mL) | –
O=C(O)c1nccnc1NC1CCCC1 | 400 (≈ 82.9 µg/mL) | –
O=C(O)c1ccncn1 | 2000 (≈ 248 µg/mL) | –
CC(C)CNc1nccnc1C(=O)[O-].[Na+] | 200 | 2.5
O=C(O)c1cncc(Cl)n1 | 1000 (≈ 159 µg/mL) | –
CCNc1cncc(C(=O)[O-])n1.[Na+] | > 2500 | 2.5
CCC(=O)Nc1nccnc1C(=O)O | 1500 (≈ 293 µg/mL) | –
O=C(O)c1nccnc1NC1CCC1 | 400 (≈ 77.3 µg/mL) | –
O=C(O)c1cncc(NC2CCC2)n1 | > 2500 | –
CC(=O)NS(=O)(=O)c1cnccn1 | > 4000 | –
Nc1nccnc1C(=O)O | 800 (≈ 111 µg/mL) | –
Cc1ccc(-c2nccnc2C(=O)O)cc1 | 1000 (≈ 214 µg/mL) | –
O=C(O)c1cnc(-c2ccccc2)cn1 | > 4000 | –
O=C(O)c1nccnc1O | > 4000 | –
COc1cncc(C(=O)O)n1 | 2000 (≈ 308 µg/mL) | –
Cc1cncc(C(=O)O)n1 | 2400 (≈ 332 µg/mL) | –
O=C(O)c1nccnc1N1CCCC1 | 4700 (≈ 908 µg/mL) | –
O=C(O)c1ccccn1 [2-PICOLINIC ACID] | 700 (≈ 86.2 µg/mL) | –
O=C(O)c1ccccc1 [BENZOIC ACID] | 2200 (≈ 269 µg/mL) | –
O=C(O)c1ccncc1 [ISONICOTINIC ACID] | 2700 (≈ 332 µg/mL) | –
O=C(O)c1cccnc1 [NIACIN] | 900 (≈ 111 µg/mL) | –
O=C(O)c1cnccn1 [PYRAZINOIC ACID] | 1000 (≈ 124 µg/mL) | –
